Measured values reported in paper PMC4306503 (Bioconjugate Chemistry, 2014).
*1 amine or outer side, *2 acyl side, *3 side chain or, on linkers, in order; H or OH if unused. Where a SMILES comes first, the peptide text is derived from it. Side-chain parts run from the residue outwards. [ ]: non-standard residue; d: D form. The star is where a group is joined. X1 = COc1cc2c3cc1OCCOc1cc4c(cc1OC)Cc1cc5c(OC)cc1Cc1cc(c(OCc6cn(CCC(=O)*)nn6)cc1C4)OCCOc1cc(c(cc1OC)Cc1cc(c(OC)cc1C3)OCCO5)C2; Pteroyl = Nc1nc2ncc(CNc3ccc(C(=O)*)cc3)nc2c(=O)[nH]1; γGlu = O=C(O)[C@H](CCC(=O)[*:2])N[*:1]; AEEEA = NCCOCCOCCOCC(=O)O; StBu = CC(C)(C)S*

What was measured:
[1] = at 300 K; cited from earlier work
[2] = molecular target: reduced folate carrier (RFC); settings: low affinity folate carrier RFC; cited from earlier work
[3] = molecular target: folate receptor (FR); settings: high affinity FR, 1:1 stoichiometry; cited from earlier work
[4] = Solubility in water after HPLC purification; format: physicochemical; settings: after cleavage from solid support and reverse-phase HPLC purification
[5] = molecular target: folate binding protein (FBP) (Bos taurus, UniProt P02702); experiment: Hyperpolarized 129Xe NMR with folate binding protein; settings: 30 μM FBP, 30 and 60 μM biosensor, acetate buffer pH 5.0 with and without 10% glycerol, incubated 30 min
[6] = test system: KB (FR+) cells; experiment: MTT cell viability assay, KB cells; format: cell-based, human; settings: 100 μM (highest concentration), 24 h incubation
Procedure, shortened: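 KB cells kept in RPMI-1640 (25 mM HEPES, 2 mM L-glutamine, 15% fetal calf serum, penicillin/streptomycin) and seeded at 25 000 per well overnight. Unlabelled test conjugate added in triplicate at final 0–100 μM for 24 h in the dark. Cells then DPBS-washed thrice and given MTT (5 mg/mL solution) for 3 h. Formazan was dissolved in DMSO and read at 540 nm. Viability is expressed as percent of untreated-control absorbance.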

Sequence of folate binding protein (FBP) (P02702 20-241): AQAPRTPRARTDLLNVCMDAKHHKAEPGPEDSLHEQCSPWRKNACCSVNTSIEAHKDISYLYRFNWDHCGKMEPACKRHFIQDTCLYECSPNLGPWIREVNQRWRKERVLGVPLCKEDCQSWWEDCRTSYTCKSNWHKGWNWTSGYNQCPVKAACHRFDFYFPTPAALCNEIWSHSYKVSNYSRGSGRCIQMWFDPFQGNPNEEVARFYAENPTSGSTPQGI

**Q.** Which water solubility [1] does the source give for `[Xe]` [129Xe] here?
**A.** The water solubility was 4.2 mM atm^–1.

**Q.** For `CN1c2c(nc(N)[nH]c2=O)NCC1CNc1ccc(C(=O)N[C@@H](CCC(=O)O)C(=O)O)cc1` (stereo partly drawn) [5-methyltetrahydrofolate, 5-methyl tetrahydrofolate], which dissociation constant [2] is on record?
**A.** The dissociation constant was “micromolar”.

**Q.** And the Kd [3]?
**A.** The Kd was 0.1 to 1 nM.

**Q.** With `COc1cc2c3cc1OCCOc1cc4c(cc1OC)Cc1cc5c(OC)cc1Cc1cc(c(OCc6cn(CCC(=O)N[C@@H](CCCCNC(=O)CC[C@H](NC(=O)c7ccc(NCc8cnc9nc(N)[nH]c(=O)c9n8)cc7)C(=O)O)C(=O)N[C@@H](CCCCN)C(=O)N[C@@H](CCCNC(=N)N)C(=O)N[C@@H](CCCCN)C(=O)N[C@@H](CCCNC(=N)N)C(=O)N[C@@H](CCCCN)C(=O)NCCOCCOCCOCC(=O)N[C@@H](CCCNC(=N)N)C(=O)N[C@@H](CCCCN)C(=O)N[C@@H](CSSC(C)(C)C)C(=O)N[C@@H](CCCNC(=N)N)C(N)=O)nn6)cc1C4)OCCOc1cc(c(cc1OC)Cc1cc(c(OC)cc1C3)OCCO5)C2` [compound 24] (X1-K([γGlu-Pteroyl])KRKRK[AEEEA]RKC(StBu)R-NH2) as the compound, how does the solubility in water [4] read?
**A.** The solubility in water was “readily soluble in water”.

**Q.** And the “protein bound 129Xe NMR signal” value [5]?
**A.** Its value is “no observable protein bound signal”.

**Q.** What about the “viability (maximum toxicity)” value [6] of the same compound?
**A.** Its value is 23%.
